Experimental data taken from ChEMBL document CHEMBL4513216, “Probing the Open Global Health Chemical Diversity Library for Multistage-Active Starting Points for Next-Generation Antimalarials” (ACS Infect Dis, 2020).

Assay: Toxicity liver stage against HepG2, at 10uM
Format: cell-based
Parameters: test concentration 10 uM, cell line HepG2-A16-CD81EGFP
Details: human, HepG2-A16-CD81EGFP cells; read-out: INHIBITION
Outline: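 Uninfected HepG2-A16-CD81EGFP cells, 3 × 10^3 per well, 1536-well, plated on prespotted compound at 10 μM final, parasite-free screening media added to match infected plates; puromycin 10 μM positive, DMSO 0.5% negative; run in parallel with 48 h PbLuc assay at 37 °C, 5% CO2; viability by CellTiter-Glo luminescence, normalized to controls.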

SMILES	cytotoxicity at 10 µM [%]
CC(c1ccc(F)cc1)N1CCN(Cc2ccc(C#N)cc2)CC1 (stereo unspecified)	-6.17
O=C(NC[C@H]1OC[C@@H](NCc2ccc(F)cc2)[C@@H]1O)c1ccncc1	7.2
CNC(=O)CN1C(=O)CN(C(=O)COC)CCC(OC)c2ccccc21 (stereo unspecified)	-8.12
Cc1nc2ccn(C(C)C)c(=O)c2cc1C(=O)O	-43.6
O=C(CCn1ccc2cc(Br)ccc21)NC[C@@H]1CCCN2CCCC[C@H]12	8.35
CN1C(=O)C2(CC(=O)Nc3[nH]ncc32)c2ccc(F)cc21 (stereo unspecified)	-1.52
O=c1c(NCc2ccco2)c(NCC(O)CN2CCOCC2)c1=O (stereo unspecified)	-55.8
COC[C@]12COC[C@H]1CN(C(=O)C1CC(F)(F)C1)C2	5.83
CCC1=N[C@@]2(CC[C@@H]3CN(C(=O)NCC(C)C)C[C@@H]32)C(=O)N1CCOC	10.3
Cc1ccc(C)c(NC(=O)Cn2cc(I)cn2)c1	7.72
CC(=O)c1c(C)nn(S(=O)(=O)c2ccccc2)c1C	-0.305
CCc1ccccc1N1CC(c2nnc(N)s2)CC1=O (stereo unspecified)	0.502
Cc1cccc(Cn2ccc(NS(C)(=O)=O)n2)c1	-6.6
CCn1cc(N)c(C(=O)NCc2cnn(C)c2)n1	-0.729
COCCNCc1cc2c(C)cc(C)cc2n2c(=O)n(C)nc12	-10.3
O=C(Cn1c(=O)n(Cc2ccco2)c2ncccc21)NC1CCCC1	-3.05
Cc1cnccc1CN1CC[C@H](Oc2cccc(F)c2)[C@@](C)(O)C1	-5.55
CN(C)c1ccc(CC2COCCN(Cc3nccn3C)C2)nn1 (stereo unspecified)	-10.2
CC(=O)N1CCN(C)CC(COCc2ccccc2)C1 (stereo unspecified)	-4.79
CC(=O)N1CC2(CCCN(Cc3ccc(Cl)cc3)C2)Cc2ccccc21 (stereo unspecified)	10.6
CCn1nnnc1-c1cccc(NCc2nc(C)ccc2O)c1	-1.71
Fc1cccc2c1CCC2NCc1ccc(N2CCOCC2)cc1 (stereo unspecified)	-14.7
Cc1cc(N2CCC(NS(C)(=O)=O)CC2)nc(C(C)C)n1	-3.36

SMILES	cytotoxicity at 10 µM [%]
CCN(Cc1cccc(Cl)c1)Cc1ncc(C(C)(C)C)o1	11.2
Cc1ccc(CCCC(=O)N2CC(=O)Nc3cccnc32)s1	-36.6
Cc1cc(NC(N)=O)ccc1OCC(F)(F)F	-0.883
Cc1cnn(C2CN(CCCOc3ccc(C#N)cc3)C2)c1	4.09
Cc1c(COC(C)C)cccc1NC(=O)N1CCCC(CO)C1 (stereo unspecified)	-5.44
Cc1ccc2ncn(CC(O)CN3CCC(C)CC3)c(=O)c2c1 (stereo unspecified)	-0.539
O=C(c1sccc1C1CC1)N1CCN(c2ncccn2)CC1	-6.87
O=C(c1ccc(-n2cccn2)c(F)c1)N1CCCN2CCCC2C1 (stereo unspecified)	-3.9
Cc1ccc(CNC(=O)N2CCOCC2C2CC2)cc1F (stereo unspecified)	10.4
Cc1cc(NC2CCc3nc(C(C)C)nn3C2)n2ncnc2n1 (stereo unspecified)	13.4
O=C(Cc1ccc2c(c1)OCO2)N1CCN(c2ccncc2)CC1	-22.9
Cc1cnn(CC2CCCN2C(=O)Cc2ccc3c(c2)CCO3)c1 (stereo unspecified)	-144
CCn1cnnc1C1CCN(C(=O)c2ccc(OC(C)C)nc2)CC1	1.14
CCN(CC(=O)Nc1c(C)n[nH]c1C)CC(O)c1ccc(C)cc1 (stereo unspecified)	-2.86
Cc1n[nH]c(C2CN(CCCOc3ccc(F)cc3)CCO2)n1 (stereo unspecified)	-5.76
CN(Cc1ccccc1NCc1ncc[nH]1)C(=O)c1cccs1	-3.21
CC(C)(C)OCCN(Cc1cccc(O)c1)C1CCC(O)CC1 (stereo unspecified)	8.22
CN(CC(O)C1CC1)C(=O)c1ccc(-c2nc(C3CC3)no2)cc1 (stereo unspecified)	-3.45
COc1cccc(S(=O)(=O)CCNCCn2cccn2)c1	-4.96
CCn1ccnc1S(=O)(=O)Cc1ccc(C(N)=O)cc1	-3.8
O=C(CCN1CCOCC1)Nc1cccc(CNCc2cccs2)c1	5.04
COc1ccc(CNC(=O)c2ccc(Br)cn2)cc1	-18
CC(=O)NCCC(=O)Nc1sccc1C(=O)C(C)(C)C	-46.3

SMILES	cytotoxicity at 10 µM [%]
CN(C)c1ncc(CNC(=O)Nc2ccccc2F)n1C	-46.9
CC(C1CC1)N(C)C(=O)CCn1cccn1 (stereo unspecified)	-2.37
CN(C)c1ccc(CCCNC(=O)Nc2ccc(C#N)cc2)cc1	-1.14
O=C1CC[C@@H]2[C@@H](CCN2S(=O)(=O)C2CC2)N1CC1CC1	-79.4
Cn1c2c(ccc1=O)CC(NC(=O)c1ccsc1)CC2 (stereo unspecified)	-1.87
CCN1CCOCC2(C1)CN(C(=O)c1c(C)noc1C)CCO2 (stereo unspecified)	13.8
CN(C)CCOCc1cncc2c1CCN(C(=O)c1cscn1)C2	-102
CC(C)n1c2ccccc2c2c1cc(C(=O)N(C)C)n2S(C)(=O)=O	-90.8
O=C(c1cccc(F)c1)N1CC[C@@H]2CN(c3ncccn3)CCO[C@@H]2C1	-71.5
Cc1ccccc1N1CCCN(C(=O)CCc2nncn2C)CC1	3.82
CC(C)C1CN(Cc2nccn2C)CCC(=O)N1CC1CC1 (stereo unspecified)	-13.7
CC(C)(C(=O)NCC1CCN(Cc2ccccn2)C1)c1ccccc1 (stereo unspecified)	-3.09
Cc1cc(C)n(CC(C)Nc2nc(-c3ccncc3)nc3c2CNC3)n1 (stereo unspecified)	-1.75
Cc1ccc(CN(Cc2ccccn2)C(=O)CCC2CCCN(C)C2)s1 (stereo unspecified)	18.3
c1cnn(CC2CCN(c3nc(C4CC4)nc4c3CCNCC4)CC2)c1	-2.84
CCN(CC)c1ncccc1CNCc1ccc(Cl)s1	10.6
Cc1nn(C2CCCC2)c2nc(C(C)(C)CN3CCN(C)CC3)[nH]c12	-6.61
N#CC1CCCN(S(=O)(=O)c2ccc(C(=O)NCC(F)F)cc2)C1 (stereo unspecified)	6.74
CCN(CCOC)C(=O)CCc1scnc1C	-15.8
Cc1cccnc1N1CCN(C(=O)CCc2ccccn2)CC1	-12.1
Cc1ccc([C@@H]2CN(C(=O)CCc3ccco3)C[C@H]2N(C)C)cc1	3.13
CN(CCCc1cnn(C)c1)Cc1cc2n(n1)CCCNC2	6.49
Cc1[nH]c2c(F)cccc2c1CC(=O)N1CCC(NS(C)(=O)=O)CC1	7.58

SMILES	cytotoxicity at 10 µM [%]
CCc1nc(N2CCCC(CCCOC)C2)c2cnn(C)c2n1 (stereo unspecified)	6.46
CN1CCC(Cc2noc(CC3CC3)n2)CC1	-9.96
CSc1ccc(CNC(=O)C2CC(=O)N(C(C)(C)C)C2)cc1 (stereo unspecified)	4.69
COc1ccnc(N2CCC3(CCCN(C(C)C)C3=O)C2)n1 (stereo unspecified)	-8.7
C=C(C)COc1ccccc1CN1CCCC(C(=O)NCCCO)C1 (stereo unspecified)	7.36
Cc1ccc(F)cc1-n1c(CN(C)S(C)(=O)=O)n[nH]c1=O	2.19
Fc1ccccc1CN1CCCC(NC2CCOCC2)C1 (stereo unspecified)	6.56
CC(C)Cc1cc(-c2cc(-c3ccc[nH]3)nc(N)c2C#N)n[nH]1	14.3
CC1CN(S(=O)(=O)c2ccc(C(=O)NCC(F)F)cc2)CCCO1 (stereo unspecified)	4.05
COc1cc(C)cc(C(C(=O)O)N(C)Cc2cnn(C)c2)c1OC (stereo unspecified)	7.87
COc1cccc(C(=O)Nc2ccc(OC3CCN(C)CC3)cc2)c1	-6.88
CCSc1nsc(NC(=O)COc2ccc3c(c2)OCO3)n1	2.03
CC(=O)NCCOc1cccc(Br)c1	-3.06
COCCN1CCN(C(C(=O)O)c2ccc(SC)cc2)CC1 (stereo unspecified)	1.75
COc1ccc(F)c(-c2cc(O)nc(N)n2)c1	2.05
CN(C)CC1(O)CCN(S(=O)(=O)c2ccc(F)c(F)c2)C1 (stereo unspecified)	-0.954
Fc1ccc(-c2nc(CNC3CCc4ncnn4C3)cs2)cc1 (stereo unspecified)	-4.92
Cc1cc(NC(=O)NCC(O)c2ccc(F)cc2)n(C)n1 (stereo unspecified)	-2.69
CC(Cn1ccnc1)NC(=O)N1CCN(Cc2cccs2)CC1 (stereo unspecified)	-5.36
CCN(Cc1cccc(C)c1)Cc1nc2c(cnn2C)c(=O)[nH]1	-21.6
Cc1nc2n(n1)CC(NCc1cc(Cl)c3c(c1)OCCCO3)CC2 (stereo unspecified)	-4.15
COc1cc(CNCc2ccc(C(C)O)cc2)cc2c1OCO2 (stereo unspecified)	-9.78
COc1cccc(-n2nnc(C(=O)N3CCNC(=O)C3)c2C)c1	-10.3

SMILES	cytotoxicity at 10 µM [%]
CCn1ccnc1CNCC1CCCN1c1cccnn1 (stereo unspecified)	-1.28
CCc1noc(C(C)N2CCOCC2)n1 (stereo unspecified)	-6.5
c1ccc2cc(OCCN3CCOC(Cn4cncn4)C3)ccc2c1 (stereo unspecified)	4.6
Cc1cn2c(n1)CCC(NC(=O)c1cc(C(C)C)no1)C2 (stereo unspecified)	-2.12
CN(C)C(=O)N1CCC2(CC1)CNc1ccc(F)cc12	8.88
Cc1nc2c(c(NC(C)C)n1)CCN(C(=O)c1ccno1)CC2	7.77
Cc1ccc(CN2C[C@@H]3CCCO[C@@H]3[C@H](NC(=O)CC3CC3)C2)s1	19.9
CN(C)C1CCN(C(=O)c2cc3c(s2)CCN3C(=O)C2CC2)CC1	9.61
Cc1nc(CN2C(=O)CC[C@@H]3[C@H]2CCN3C(=O)c2ccccn2)cs1	-77.7
CN1[C@H](CN2CCCC2)C[C@@H]2CN(C(=O)Cc3cccs3)CC[C@@H]21	4.99
CNC(=O)c1cnc2n1CCN(Cc1cccnc1)C2	8.88
CC(=O)N1CCO[C@@H]2CN(S(=O)(=O)c3cccnc3)C[C@@H]2C1	3.02
O=C(NCC1Cn2nnc(-c3ccncc3)c2CO1)c1ccsc1 (stereo unspecified)	11.1
CCS(=O)(=O)N1CCN(Cc2ccncc2)c2nc(C)ccc2C1	-70.8
Cc1noc(C)c1CN1CCO[C@H]2CN(Cc3ccc(F)cc3)C[C@H]21	1.96
CN1C(=O)C2(CCNCC2)c2cc(F)ccc21	-115
O=C1CC[C@H]2[C@H](CCN2c2ncc(F)cn2)N1c1ccccc1	5.86
CN1[C@@H]2CC[C@H]1CN(c1cc(Sc3cccs3)nc(N)n1)CC2	-8.02
O=C(Nc1cccnc1)[C@H]1C[C@H]2CN(S(=O)(=O)C3CC3)C[C@@H]1O2	-71.8
